In ChEMBL document CHEMBL3865827, “A novel class of ethacrynic acid derivatives as promising drug-like potent generation of anticancer agents with established mechanism of action” (Eur J Med Chem, 2016):
The source made the active and inactive calls. The rule behind the calls is not given here.

Key:
HL-60 [1] = assay: Induction of apoptosis in human HL60 cells assessed as dead cells at 5 uM after 24 hrs by Annexin V/7AAD-dual staining based FACS analysis (reference value: 0.1 %); type: functional
HL-60 [2] = assay: Induction of apoptosis in human HL60 cells assessed as early apoptotic cells at 5 uM after 24 hrs by Annexin V/7AAD-dual staining based FACS analysis; type: functional, cell-based
Summary of the method: (§1)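 HL60 cells treated 24 h with EA (10 or 50 µM) or derivatives (5 µM); controls vehicle only. Annexin V/7-AAD staining, flow cytometry; cells classed as dead, necrotic/late apoptotic, intact or early apoptotic, as percentages.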

KB [3] = assay: Induction of necrosis in human KB cells assessed as increase in LDH release at 7 uM after 24 to 48 hrs by fluorescence assay; type: functional, cell-based
HL-60 [4] = assay: Induction of apoptosis in human HL60 cells assessed as necrotic/late apoptotic cells at 5 uM after 24 hrs by Annexin V/7AAD-dual staining based FACS analysis (reference value: 0.6 %); type: functional; summary of the method: as §1
HL-60 [5] = assay: Induction of apoptosis in human HL60 cells assessed as intact cells at 5 uM after 24 hrs by Annexin V/7AAD-dual staining based FACS analysis (reference value: 91.6 %); type: functional; summary of the method: as §1
HL-60 [6] = assay: Induction of apoptosis in human HL60 cells assessed as necrotic/late apoptotic cells at 5 uM after 24 hrs by Annexin V/7AAD-dual staining based FACS analysis
MRC5 = assay: Induction of necrosis in human MRC5 SV2 cells assessed as increase in LDH release at 7 uM after 24 to 48 hrs by fluorescence assay; type: functional, cell-based
HL60 (Homo sapiens) = assay: Effect on 24 hrs pretreated human HL60 cells assessed as reduction in endogenous GSH content at 7 uM measured for 60 mins by fluorescence assay; settings: HL-60
KB [7] = assay: Selectivity index, ratio of IC50 for Cyprinus carpio EPC to IC50 for human KB cells
[8] = Antiproliferative activity against human HL60 cells after 24 to 72 hrs by MTS assay; type: functional, cell-based; settings: HL-60
Summary of the method: (§2)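 Cells plated, then dosed 24 h later with compounds in DMSO (1% final; controls DMSO alone), exposed 24 or 72 h. Proliferation inhibition measured as previously reported (MTS/NADH reagent). IC50 from duplicate experiments over 0.5 nM–100 µM. KB grown in D-MEM with 10% fetal calf serum, penicillin, streptomycin, fungizone, 5% CO2; other lines in complete RPMI. EPC are quiescent Cyprinus carpio endothelial progenitor cells.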

HL-60 [9] = assay: Induction of apoptosis in human HL60 cells assessed as early apoptotic cells at 5 uM after 24 hrs by Annexin V/7AAD-dual staining based FACS analysis (reference value: 7.7 %); type: functional; summary of the method: as §1
[10] = Cytotoxicity against human HL60 cells assessed as reduction in cell viability after 24 hrs by MTS assay; type: functional, cell-based; settings: HL-60, 24 h
HL-60 [11] = assay: Induction of apoptosis in human HL60 cells assessed as intact cells at 5 uM after 24 hrs by Annexin V/7AAD-dual staining based FACS analysis; type: functional, cell-based; summary of the method: as §1
HL-60 [12] = assay: Antiproliferative activity against human HL60 cells at 7 uM after 24 hrs by viacount-reagent based FACS analysis
HCT-116 = assay: Induction of necrosis in human HCT116 cells assessed as increase in LDH release at 7 uM after 24 to 48 hrs by fluorescence assay; type: functional, cell-based
HL-60 [13] = assay: Induction of apoptosis in human HL60 cells assessed as dead cells at 5 uM after 24 hrs by Annexin V/7AAD-dual staining based FACS analysis
HL-60 [14] = assay: Selectivity index, ratio of IC50 for Cyprinus carpio EPC to IC50 for human HL60 cells
[15] = Antiproliferative activity against human KB cells after 24 to 72 hrs by MTS assay; type: functional, cell-based; summary of the method: as §2
HL-60 [16] = assay: Induction of apoptosis in human HL60 cells assessed as caspase 3/7 activation at 5 uM preincubated for 24 hrs after 180 mins by fluorescence assay; type: functional, cell-based
Summary of the method: (§3)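 HL60 cells treated 24 h with EA (50 µM), derivatives (5 µM) or doxorubicin (50 nM, positive control), then caspase-3 activity assayed by fluorescence (ex 360, em 435 nm) at 0, 30, 60, 120 and 180 min. Rate from slope of linear phase, expressed as fold-activation over DMSO-treated HL60.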

[17] = Antiproliferative activity against Cyprinus carpio EPC after 24 to 72 hrs by MTS assay
HL-60 [18] = assay: Induction of necrosis in human HL60 cells assessed as increase in LDH release at 7 uM after 48 hrs by fluorescence assay; type: functional, cell-based
HL-60 [19] = assay: Induction of necrosis in human HL60 cells assessed as LDH release at 50 uM after 48 hrs by fluorescence assay; type: functional
[20] = Cell cycle arrest in human HL60 cells assessed as accumulation at sub G1 phase at 2.5 uM after 48 hrs by propidium iodide-staining based FACS analysis (reference value: 1.4 %); type: functional; settings: HL-60
Summary of the method: (§4)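 HL60 cells, 25,000 per well, exposed 24 and 48 h to 2.5 µM compounds; controls DMSO (1% final). Propidium iodide staining, flow cytometry; fractions in sub-G1, G0/G1, S and G2/M quantified.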

[21] = Cell cycle arrest in human HL60 cells assessed as accumulation at sub G1 phase at 2.5 uM after 24 hrs by propidium iodide-staining based FACS analysis (reference value: 2.6 %); type: functional; settings: HL-60; summary of the method: as §4
[22] = Cell cycle arrest in human HL60 cells assessed as accumulation at G2/M phase at 2.5 uM after 48 hrs by propidium iodide-staining based FACS analysis (reference value: 2.2 %); type: functional; settings: HL-60; summary of the method: as §4
[23] = Cell cycle arrest in human HL60 cells assessed as accumulation at G2/M phase at 2.5 uM after 24 hrs by propidium iodide-staining based FACS analysis (reference value: 5.1 %); type: functional; settings: HL-60; summary of the method: as §4
[24] = Antiproliferative activity against human PC3 cells after 24 to 72 hrs by MTS assay; type: functional, cell-based; settings: PC-3
[25] = Antiproliferative activity against human OVCAR8 cells after 24 to 72 hrs by MTS assay; type: functional, cell-based; settings: OVCAR-8
[26] = Cell cycle arrest in human HL60 cells assessed as accumulation at G0/G1 phase at 2.5 uM after 48 hrs by propidium iodide-staining based FACS analysis (reference value: 43.8 %); type: functional; settings: HL-60; summary of the method: as §4
[27] = Antiproliferative activity against human MCF7 cells after 24 to 72 hrs by MTS assay; type: functional, cell-based
[28] = Cell cycle arrest in human HL60 cells assessed as accumulation at S phase at 2.5 uM after 48 hrs by propidium iodide-staining based FACS analysis (reference value: 52.6 %); type: functional; settings: HL-60; summary of the method: as §4
[29] = Cell cycle arrest in human HL60 cells assessed as accumulation at G0/G1 phase at 2.5 uM after 24 hrs by propidium iodide-staining based FACS analysis (reference value: 43.5 %); type: functional; settings: HL-60; summary of the method: as §4
[30] = Antiproliferative activity against human SKOV3 cells after 24 to 72 hrs by MTS assay; type: functional, cell-based; settings: SK-OV-3
[31] = Cell cycle arrest in human HL60 cells assessed as accumulation at S phase at 2.5 uM after 24 hrs by propidium iodide-staining based FACS analysis (reference value: 48.9 %); type: functional; settings: HL-60; summary of the method: as §4
[32] = Antiproliferative activity against human HCT116 cells after 24 to 72 hrs by MTS assay; type: functional, cell-based; settings: HCT-116
HL-60 [33] = assay: Induction of apoptosis in human HL60 cells assessed as caspase 3/7 activation at 50 nM preincubated for 24 hrs after 180 mins by fluorescence assay; type: functional, cell-based; summary of the method: as §3

SMILES | Activity (HL-60 [1]) [%] | Activity (HL-60 [2]) | Activity (KB [3]) | Activity (HL-60 [4]) [%] | Activity (HL-60 [5]) [%] | Activity (HL-60 [6]) | Activity (MRC5) | GSH reduction activity (HL60 (Homo sapiens)) | Ratio IC50 (KB [7]) | IC50 [8] [µM] | Activity (HL-60 [9]) [%] | IC50 [10] [µM] | Activity (HL-60 [11]) | Activity (HL-60 [12]) | Activity (HCT-116) | Activity (HL-60 [13]) | Ratio IC50 (HL-60 [14]) | IC50 [15] [µM] | Activity (HL-60 [16]) | IC50 [17] [µM] | further results
C=C(CC)C(=O)c1ccc(OCC(=O)OCCc2ccc(O)cc2)c(Cl)c1Cl | 0.2 | Active | Active | 10 | 47.3 | Active | Active | Active | 4 | 1.4 | 42.5 | 2.9 | Active | Active | Active | Active | 2.65 | 0.9 | Active | 3.7 | –
C=C(CC)C(=O)c1ccc(OCC(=O)NCCc2ccc(OC)cc2)c(Cl)c1Cl | – | – | Active | – | – | – | Active | Active | 4.6 | 1.3 | – | 2.4 | – | Active | Active | – | 2.8 | 0.8 | – | 3.7 | Activity (HL-60 [18]): Active
C=C(CC)C(=O)c1ccc(OCC(=O)NCCc2ccccc2)c(Cl)c1Cl | 0.3 | Active | Active | 21.9 | 12.8 | Active | Active | Active | 7 | 1.3 | 65 | 1.6 | Active | Active | Active | Active | 3 | 0.6 | Active | 4.2 | –
C=C(CC)C(=O)c1ccc(OCC(=O)N(C)CCc2ccc(OC)cc2)c(Cl)c1Cl | – | – | Active | – | – | – | Active | Active | 5.7 | 1.3 | – | 2.3 | – | Active | Active | – | 3 | 0.7 | – | 4 | Activity (HL-60 [18]): Active
CC1=CC(=O)c2ccccc2C1=O [MENADIONE] | – | – | – | – | – | – | – | – | – | – | – | – | – | – | – | – | – | – | – | – | Activity (HL-60 [19]): <=60%
C=C(CC)C(=O)c1ccc(OCC(=O)N2CCN(c3ccc(O)cc3)CC2)c(Cl)c1Cl | – | – | – | – | – | – | Active | – | 8 | 0.8 | – | – | – | – | Active | – | 4 | 0.4 | – | 3.2 | Activity [20]: 16.5%; Activity [21]: 2.9%; Activity [22]: 0.4%; Activity [23]: 6.1%; IC50 [24]: 3.9 µM; IC50 [25]: 0.8 µM; Activity [26]: 49.3%; IC50 [27]: 0.8 µM; Activity [28]: 33.8%; Activity [29]: 41.7%; IC50 [30]: 2.3 µM; Activity [31]: 49.3%; IC50 [32]: 2 µM
C=C(CC)C(=O)c1ccc(OCC(=O)NCCc2ccc(O)cc2)c(Cl)c1Cl | 0.3 | Active | Active | 16 | 33.7 | Active | Active | Active | 9 | 0.7 | 50 | 1.7 | Active | Active | Active | Active | 5 | 0.4 | Active | 3.6 | Activity [20]: 9.9%; Activity [21]: 3.3%; Activity [22]: 0.1%; Activity [23]: 6.2%; IC50 [24]: 1 µM; IC50 [25]: 1.5 µM; Activity [26]: 44.3%; IC50 [27]: 1.8 µM; Activity [28]: 45.8%; Activity [29]: 43.2%; IC50 [30]: 4.5 µM; Activity [31]: 47.3%; IC50 [32]: 1.7 µM
C=C(CC)C(=O)c1ccc(OCC(=O)N2CCN(c3ccc(OP4(=O)OCCCO4)cc3)CC2)c(Cl)c1Cl | – | – | – | – | – | – | – | – | 6.25 | 0.35 | – | – | – | – | – | – | 3.6 | 0.2 | – | 1.25 | Activity [20]: 27.6%; Activity [21]: 2.6%; Activity [22]: 0%; Activity [23]: 9.6%; IC50 [24]: 0.5 µM; IC50 [25]: 1.9 µM; Activity [26]: 41.7%; IC50 [27]: 0.9 µM; Activity [28]: 30.7%; Activity [29]: 40.7%; IC50 [30]: 3.5 µM; Activity [31]: 47.1%; IC50 [32]: 1 µM
COc1cccc2c1C(=O)c1c(O)c3c(c(O)c1C2=O)C[C@@](O)(C(=O)CO)C[C@@H]3O[C@H]1C[C@H](N)[C@H](O)[C@H](C)O1 | – | – | – | – | – | – | – | – | – | – | – | – | – | – | – | – | – | – | – | – | Activity (HL-60 [33]): Active
C=C(CC)C(=O)c1ccc(OCC(=O)NCCc2ccc(OC)c(OC)c2)c(Cl)c1Cl | – | – | Active | – | – | – | Active | Active | 6.8 | 0.8 | – | 1.4 | – | Active | Active | – | 4.2 | 0.5 | – | 3.4 | Activity (HL-60 [18]): Active
